Data set [1] can be described thus: Determination of DHEA solubility by light scattering. The class given is physicochemical. Particulars: potassium phosphate buffer, pH 7, aqueous buffer.
For the next data set, the target named is T1, hSULT2A1-PAP complex (Homo sapiens, UniProt Q06520).
T1 sequence (Q06520 1-285): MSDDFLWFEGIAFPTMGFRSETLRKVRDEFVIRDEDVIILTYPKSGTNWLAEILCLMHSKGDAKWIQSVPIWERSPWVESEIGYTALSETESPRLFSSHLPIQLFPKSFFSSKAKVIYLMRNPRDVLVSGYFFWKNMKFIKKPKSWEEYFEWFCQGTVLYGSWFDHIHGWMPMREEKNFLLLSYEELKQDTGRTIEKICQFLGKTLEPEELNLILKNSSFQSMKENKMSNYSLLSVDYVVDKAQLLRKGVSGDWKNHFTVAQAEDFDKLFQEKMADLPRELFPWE
The experiment in a line: Ligand binding to the hSULT2A1-PAP complex by intrinsic tryptophan fluorescence.

The target of data set [2] is T2, hSULT2A1 (Homo sapiens, UniProt Q06520).
T2 sequence (Q06520 1-285): T1 sequence (Q06520 1-285)
The experiment in a line: Kinetics of DHEA sulfation catalyzed by recombinant hSULT2A1. It counts as biochemical. Particulars: for substrate inhibition by DHEA: 0.1-2.0 μM DHEA; for substrate inhibition by PAPS: 1.0-300 μM PAPS.

The next data set concerns the target T3, hSULT2A1-DHEAS complex (Homo sapiens, UniProt Q06520).
T3 sequence (Q06520 1-285): T1 sequence (Q06520 1-285)
It counts as binding. Particulars: for Kd: enzyme pretreated with 80 μM (0.08 mM) DHEAS. The method in brief: (§1)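 Purified recombinant hSULT2A1 at 25 nM (dimer basis) was equilibrated 15 min, then pretreated with 80 μM DHEA or 80 μM DHEAS. Test ligand (1.0–300 μM) was added stepwise with stirring at 37 ± 2 °C, and intrinsic tryptophan fluorescence was read after each addition. Data were fitted to a two-site Adair model, with Kd taken as the reciprocal association constants. Triplicates, mean ± SD.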

The next data set has as its target T4, hSULT2A1-DHEA complex (Homo sapiens, UniProt Q06520).
T4 sequence (Q06520 1-285): T1 sequence (Q06520 1-285)
The experiment in a line: Ligand binding to the hSULT2A1-DHEA complex by intrinsic tryptophan fluorescence. Particulars: read-out: Kd2(app); enzyme pretreated with 80 μM (0.08 mM) DHEA. An outline of the steps: as §1

Data set [3] addresses T2, hSULT2A1. The experiment in a line: Ligand binding to ligand-free hSULT2A1 by intrinsic tryptophan fluorescence. Particulars: read-out: dissociation constant (hyperbolic single site); ligand-free enzyme, pH 7.0, 37 °C.
The target of data set [4] is T2, hSULT2A1. Particulars: sulfation of pregnenolone; cited from earlier work.
Where [5] appears, read: read-out: Kd2(app), in the presence of 100 μM (0.1 mM) PAP.
Where [6] appears, read: 0.25-20 μM DHEA, 200 μM PAPS, pH 7.0, 37 °C, substrate inhibition equation.

The structures appear in SMILES notation. Converted amounts (≈) assume the structure as drawn. Where a name gives a salt, the structure may show the parent alone. Read-outs that look alike come from different tables or passages of the source.

Take `C[C@]12CC[C@H](O)CC1=CC[C@@H]1[C@@H]2CC[C@]2(C)C(=O)CC[C@@H]12` [DHEA, dehydroepiandrosterone (5-androsten-3β-ol-17-one)]: the solubility (in general, the dissolved amount per volume that the medium holds) in data set [1] was 80 µM (≈ 23.1 µg/mL). For the same compound, the Kd on hSULT2A1-PAP complex (setting [5]) was determined as 22 ± 3.2 µM. The “substrate inhibition by DHEA” value on hSULT2A1 [2] (intermediate PAPS 5.0 – 60 μM) is on record as “substrate inhibition was observed”. Further, at hSULT2A1 [2] (lowest (1.0 μM) and highest (100 and 300 μM) PAPS), the “substrate inhibition by DHEA” value is “substrate inhibition was not evident”. In addition, on hSULT2A1 [2] (setting [6]), the “Kis (substrate inhibition constant)” value came to 8 ± 3 µM; the Km – broadly, the substrate concentration at which the rate is half of its maximum – is 0.8 ± 0.3 µM; the Vmax (in general, the rate approached at saturating substrate) was found to be 245 ± 40 nmol/min/mg.

`Nc1ncnc2c1ncn2[C@@H]1O[C@H](COP(=O)(O)OS(=O)(=O)O)[C@@H](OP(=O)(O)O)[C@H]1O` [PAPS, 3′-phosphoadenosine 5′-phosphosulfate]: the “substrate inhibition by PAPS” value at hSULT2A1 [2] (80 μM DHEA) is “significant substrate inhibition”; on hSULT2A1 [2] (DHEA 0.1 μM - 2.0 μM) it was “no indication that PAPS displayed substrate inhibition”; on hSULT2A1 [2] (DHEA 5.0 μM or 20 μM), “did not exhibit substrate inhibition”. For the same compound, on hSULT2A1-DHEAS complex (enzyme pretreated with 80 μM DHEAS), the “Kd2(app) relative to Kd1(app)” value is recorded as “over 200 fold”. The Kd stood at 1.3 ± 0.4 µM at hSULT2A1-DHEAS complex (read-out: Kd1(app)) and 315 ± 27 µM at hSULT2A1-DHEAS complex (read-out: Kd2(app)).

Turning to `Nc1ncnc2c1ncn2[C@@H]1O[C@H](COP(=O)(O)O)[C@@H](OP(=O)(O)O)[C@H]1O` [PAP, adenosine 3′,5′-diphosphate], the Kd on hSULT2A1-DHEA complex is 243 ± 27 µM; at hSULT2A1-DHEAS complex (read-out: Kd2(app)), 415 ± 75 µM.

For `C[C@]12CC[C@H](OS(=O)(=O)O)CC1=CC[C@@H]1[C@@H]2CC[C@]2(C)C(=O)CC[C@@H]12` [DHEAS, dehydroepiandrosterone sulfate], the Kd on hSULT2A1-PAP complex (read-out: Kd1(app), in the presence of 100 μM (0.1 mM) PAP) worked out at 3.3 ± 0.2 µM; on hSULT2A1-PAP complex (setting [5]), 3.3 ± 0.2 µM; on hSULT2A1-PAP complex (read-out: Kd(app) (hyperbolic single site), in the presence of 100 μM PAP), 3.3 ± 0.2 µM; on hSULT2A1 [3] it was 7.2 ± 0.3 µM.

For the compound `CC(=O)[C@H]1CC[C@H]2[C@@H]3CC=C4C[C@@H](O)CC[C@]4(C)[C@H]3CC[C@]12C` [pregnenolone], the “catalytic efficiency (kcat/Km) with hSULT2A1 relative to hSULT2B1 and hSULT2B2” value on hSULT2A1 [4] is 3-8 fold.

The record behind these values is paper PMC3058861 (Archives of biochemistry and biophysics, 2010).
